In the array DNA melting data of Ke et al. (doi:10.1101/2024.01.08.574731):

Columns and labels:
[1] = folding enthalpy; higher = less favourable; fluorescence melt of hairpins on a sequencing array, two-state fit; conditions: sodium 0.088 M
Summary of the method: (§1)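 Melting temperature and folding enthalpy were obtained by bootstrapped two-state fitting. Fits used Cy3 fluorescence of library hairpins with annealed Cy3 and quencher oligos on a sequenced MiSeq flow cell, imaged in 50 mM Na-HEPES pH 8.0, 25 mM NaCl in 2.5 °C steps up to 60 °C and normalised to pre-quench Cy3 and control constructs. Four replicates were combined by inverse-variance weighting, and fitted temperatures were raised by 9.35 °C to match UV melts.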

[2] = melting temperature; fluorescence melt of hairpins on a sequencing array, two-state fit, raised by 9.35 °C to match UV melts; conditions: sodium 0.088 M
Summary of the method: as §1

| Sequence | folding enthalpy [1] | Tm [2] |
| --- | --- | --- |
| GCGACCAGTCGC ((((....)))) | -32.7 kcal/mol | 57.3 °C |
| GCGACCGAAAGGTAGCGC ((((((....)))..))) | -31.7 kcal/mol | 68.5 °C |
| GCGACCGAAAGGTATCGC ((((((....)))..))) | -27.7 kcal/mol | 50.5 °C |
| GCGACCGAAAGGTGCGC ((((((....))).))) | -28.9 kcal/mol | 67.1 °C |
| GCGACCGGAAACAGCCGC (((.(.(....).).))) | -21.1 kcal/mol | 32.5 °C |
| GCGACCGGAAACGGTTGC ((.((((....)))).)) | -41.1 kcal/mol | 64.6 °C |
| GCGACCTCTCGC ((((....)))) | -18.6 kcal/mol | 46.9 °C |
| GCGACGAGTCGC ((((....)))) | -36.6 kcal/mol | 60.6 °C |
| GCGACGATTCGC ((((....)))) | -15.9 kcal/mol | 44.6 °C |
| GCGACGCGAAAGCCACGC (((..((....))..))) | -17.7 kcal/mol | 48.7 °C |
| GCGACGCGAAAGCCTTGC ((.(.((....)).).)) | -12 kcal/mol | 35.9 °C |
| GCGACGCGAAAGCGCTGC ((..(((....)))..)) | -17.5 kcal/mol | 57.1 °C |
| GCGACGCGAAAGCTACGC (((..((....))..))) | -18.6 kcal/mol | 52.5 °C |
| GCGACGGGAAACCGTTGC ((.((((....)))).)) | -40 kcal/mol | 61 °C |
| GCGACGTCTCGC ((((....)))) | -13.3 kcal/mol | 54.2 °C |
| GCGACTCCTCGC ((((....)))) | -23.9 kcal/mol | 48.6 °C |
| GCGACTCGTCGC ((((....)))) | -33.6 kcal/mol | 68.3 °C |
| GCGACTGGAAACGGTTGC ((.((.(....).)).)) | -32.1 kcal/mol | 43.9 °C |
| GCGACTGTCGC ((((...)))) | -33 kcal/mol | 48 °C |
| GCGACTGTTCGC ((((....)))) | -22.5 kcal/mol | 47.8 °C |
| GCGACTTTCGC ((((...)))) | -21.8 kcal/mol | 49 °C |
| GCGAGAAGTCGC ((((....)))) | -18.3 kcal/mol | 50.2 °C |
| GCGAGAATTCGC ((((....)))) | -21.8 kcal/mol | 55.3 °C |
| GCGAGAGGAAACTCTCAC (.(((((....))))).) | -17.9 kcal/mol | 39 °C |
| GCGAGAGTCGC ((((...)))) | -11.3 kcal/mol | 55.5 °C |

| Sequence | folding enthalpy [1] | Tm [2] |
| --- | --- | --- |
| GCGAGATGTCGC ((((....)))) | -19.1 kcal/mol | 49.4 °C |
| GCGAGCAATCGC ((((....)))) | -23.8 kcal/mol | 62.2 °C |
| GCGAGCACGAAAGTGCGC (((..(((....)))))) | -8.47 kcal/mol | 56.9 °C |
| GCGAGCATCGC ((((...)))) | -21.8 kcal/mol | 62.1 °C |
| GCGAGCCTTCGC ((((....)))) | -31 kcal/mol | 53.9 °C |
| GCGAGCGAAAGCTAACGC ((((((....)))..))) | -22.7 kcal/mol | 52.6 °C |
| GCGAGCGAAAGCTGCGC ((((((....))).))) | -21.8 kcal/mol | 68.9 °C |
| GCGAGCGGAAACGCCCAC (.(.(((....))).).) | -8.67 kcal/mol | 34.2 °C |
| GCGAGCGGAAACGCCCGC (((.(((....))).))) | -35.4 kcal/mol | 58.4 °C |
| GCGAGGATTCGC ((((....)))) | -22.7 kcal/mol | 54.7 °C |
| GCGAGGCGAAAGCACCGC (((..((....))..))) | -22.8 kcal/mol | 61.8 °C |
| GCGAGGCGAAAGCCAGGC ((..(((....)))..)) | -13.1 kcal/mol | 56.4 °C |
| GCGAGGCGAAAGCCCTGC ((..(((....)))..)) | -11.9 kcal/mol | 57.6 °C |
| GCGAGGCGAAAGCGACGC (((..((....))..))) | -25.4 kcal/mol | 62.1 °C |
| GCGAGGCGAAAGCTACGC (((..((....))..))) | -24.3 kcal/mol | 62 °C |
| GCGAGGCGAAAGCTCCGC (((..((....))..))) | -25.2 kcal/mol | 60 °C |
| GCGAGGCTCGC ((((...)))) | -28.5 kcal/mol | 52.8 °C |
| GCGAGGGCTCGC ((((....)))) | -25.5 kcal/mol | 51 °C |
| GCGAGGGGAAACCCCCGC (((.(((....))).))) | -27.5 kcal/mol | 59.6 °C |
| GCGAGGGGAAACCTTCGC ((((.((....)).)))) | -35.4 kcal/mol | 56.3 °C |
| GCGAGGGTTCGC ((((....)))) | -15.7 kcal/mol | 49.3 °C |
| GCGAGGTTCGC ((((...)))) | -16.3 kcal/mol | 48.7 °C |
| GCGAGTACTCGC ((((....)))) | -30.6 kcal/mol | 56.6 °C |
| GCGAGTCGTCGC ((((....)))) | -22.3 kcal/mol | 53.1 °C |
| GCGAGTGGAAACGCTTGC ((.((.(....).)).)) | -22.3 kcal/mol | 48.6 °C |

| Sequence | folding enthalpy [1] | Tm [2] |
| --- | --- | --- |
| GCGAGTTTCGC ((((...)))) | -17.3 kcal/mol | 51 °C |
| GCGATAACTCGC ((((....)))) | -21.1 kcal/mol | 45.9 °C |
| GCGATAATCGC ((((...)))) | -20.7 kcal/mol | 44.4 °C |
| GCGATAATTCGC ((((....)))) | -23.5 kcal/mol | 48.2 °C |
| GCGATAGGAAACTATTGC ((.((((....)))).)) | -38.8 kcal/mol | 45.6 °C |
| GCGATAGTTCGC ((((....)))) | -21.8 kcal/mol | 50.4 °C |
| GCGATATTTCGC ((((....)))) | -23.2 kcal/mol | 50.1 °C |
| GCGATCATTCGC ((((....)))) | -26.6 kcal/mol | 50.7 °C |
| GCGATCCATCGC ((((....)))) | -27.3 kcal/mol | 57.2 °C |
| GCGATCCCGAAAGGGCGC (((..(((....)))))) | -20.6 kcal/mol | 56.3 °C |
| GCGATCCTCGC ((((...)))) | -20.9 kcal/mol | 50.3 °C |
| GCGATCGAAAGATAACGC ((((((....)))..))) | -26.2 kcal/mol | 44.3 °C |
| GCGATCGAAAGATACCGC ((((((....)))..))) | -23.8 kcal/mol | 37.2 °C |
| GCGATCGAAAGATCACGC ((((((....)))..))) | -21.7 kcal/mol | 48.2 °C |
| GCGATCGAAAGATGTCGC ((((((....)))..))) | -22.4 kcal/mol | 43 °C |
| GCGATCGGTCGC ((((....)))) | -31.6 kcal/mol | 48.5 °C |
| GCGATCGTCGC ((((...)))) | -20.2 kcal/mol | 45.9 °C |
| GCGATGATCGC ((((...)))) | -22.3 kcal/mol | 46 °C |
| GCGATGCCTCGC ((((....)))) | -20.5 kcal/mol | 50.4 °C |
| GCGATGCGAAAGCATTGC ((.((((....)))).)) | -43.9 kcal/mol | 68.7 °C |
| GCGATGCGAAAGCCCCGC (((..((....))..))) | -20.5 kcal/mol | 43.9 °C |
| GCGATGCGTCGC ((((....)))) | -20.1 kcal/mol | 64.5 °C |
| GCGATGGGAAACTGTCGC ((((..(....)..)))) | -47.3 kcal/mol | 49.2 °C |
| GCGATGGTCGC ((((...)))) | -7.34 kcal/mol | 47.8 °C |
| GCGATGTGTCGC ((((....)))) | -28.6 kcal/mol | 57 °C |

| Sequence | folding enthalpy [1] | Tm [2] |
| --- | --- | --- |
| GCGATGTTTCGC ((((....)))) | -22.9 kcal/mol | 51.4 °C |
| GCGATTACGAAAGTACGC (((..(((....)))))) | -26 kcal/mol | 43.4 °C |
| GCGATTAGTCGC ((((....)))) | -26.7 kcal/mol | 51.4 °C |
| GCGATTCATCGC ((((....)))) | -30.1 kcal/mol | 58.3 °C |
| GCGATTCGAAAGAACCGC (((.(((....))).))) | -38.6 kcal/mol | 53.1 °C |
| GCGATTCGTCGC ((((....)))) | -28.4 kcal/mol | 54.5 °C |
| GCGATTGAAAAATCGC ((((((....)))))) | -40.7 kcal/mol | 64.8 °C |
| GCGATTGCTCGC ((((....)))) | -14.3 kcal/mol | 52.5 °C |
| GCGATTGGAAACGATTGC ((.((.(....).)).)) | -26.7 kcal/mol | 36.4 °C |
| GCGATTTCGAAAGAACGC (((..(((....)))))) | -24.2 kcal/mol | 36.9 °C |
| GCGCAACGAAAGTTCGC (((.(((....)))))) | -32 kcal/mol | 54.9 °C |
| GCGCAAGCGAAAGCTCGC (((..(((....)))))) | -12.8 kcal/mol | 45.7 °C |
| GCGCAAGGAAACTTGTGC ((.((((....)))).)) | -48.9 kcal/mol | 54.9 °C |
| GCGCACCGAAAGGTTCGC (((.(((....))).))) | -40.3 kcal/mol | 61.4 °C |
| GCGCACGAAAGTGAACGC ((((((....)))..))) | -31.2 kcal/mol | 54.5 °C |
| GCGCACGAAAGTGGACGC ((((((....)))..))) | -32.7 kcal/mol | 55.4 °C |
| GCGCACGAAAGTGTCGC ((((((....))).))) | -27.6 kcal/mol | 64.2 °C |
| GCGCACGGAAACGCGCAC (.((.((....)).)).) | -13.7 kcal/mol | 52.4 °C |
| GCGCAGCCGAAAGGCCGC (((..(((....)))))) | -16.7 kcal/mol | 57.9 °C |
| GCGCAGCGAAAGCCTCGC (((..((....))..))) | -8.27 kcal/mol | 42.1 °C |
| GCGCAGCGAAAGCGTCGC (((..((....))..))) | -13.3 kcal/mol | 58.9 °C |
| GCGCAGCGAAAGCTATGC ((..(((....)))..)) | -7.11 kcal/mol | 39.3 °C |
| GCGCAGCGAAAGCTCTGC ((..(((....)))..)) | -7.6 kcal/mol | 38.5 °C |
